Measurements: ChEMBL document CHEMBL1921762, “Investigating the antimalarial action of 1,2,4-trioxolanes with fluorescent chemical probes” (J Med Chem, 2011)
Activity calls are given as the source filed them. The rule behind the calls is not given here.

What was measured:
[1] = Drug uptake in Plasmodium falciparum […] lipid bodies assessed decrease in fluorescence at 500 nM pretreated with 500 nM unlabeled compound; format: ADME; conditions: 0.5 µM
Outline: (§1)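 Mid- to late trophozoite cultures were pre-treated for 10 min at 37 °C with 500 nM unlabeled trioxolane or 0.01% MeOH vehicle in warm complete medium. Medium was then replaced with 500 nM fluorescent trioxolane for 10 min. Cells were washed, saponin-released and examined by fluorescence microscopy. Labeled NLB were counted in ~10 random fields (~300 parasites per group) and normalised to parasite number. Results are % decrease versus MeOH, from 3 experiments with t test.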

[2] = Drug uptake in Plasmodium falciparum assessed as accumulation in […] lipid bodies at 500 nM in presence of methanol; format: ADME; conditions: 0.5 µM; outline: as §1
[3] = Drug uptake in Plasmodium falciparum assessed as accumulation in small spherical structures in digestive vacuole at 500 nM; format: ADME; conditions: 0.5 µM
Outline: (§2)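 Mixed-stage P. falciparum cultures were exposed to 500 nM fluorescent probe for 10 min in RPMI at 37 °C. They were washed twice with PBS, viewed directly or after 0.2% saponin release, and imaged live by epifluorescence at 100X oil immersion, with phase contrast overlay.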

[4] = tested on: Plasmodium falciparum; assay: Antimalarial activity against Plasmodium falciparum FCB infected in human A-positive type erythrocytes after 72 hrs by SYBR Green I assay
[5] = Drug uptake in Plasmodium falciparum assessed as cytoplasmic accumulation at 500 nM; format: ADME, Cytoplasm; conditions: 0.5 µM; outline: as §2
[6] = tested on: Plasmodium falciparum; assay: Drug uptake in Plasmodium falciparum assessed as subcellular localization at 500 nM; format: ADME, organism-based; conditions: 0.5 µM; outline: as §2
[7] = Drug uptake in Plasmodium falciparum assessed as accumulation in membranous structures at 500 nM; format: ADME; conditions: 0.5 µM
Outline: (§3)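 Mixed-stage P. falciparum cultures (strains FCB and 7G8, grown in human A+ or AB+ erythrocytes at 37 °C in supplemented RPMI 1640 under 90% N2/5% O2/5% CO2) were exposed to 500 nM probe for 10 min in RPMI at 37 °C. Cells were washed twice with PBS, viewed directly or after 0.2% saponin release, and imaged by 100X oil-immersion epifluorescence with phase contrast.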

[8] = Drug uptake in Plasmodium falciparum assessed as accumulation in nuclear lipid bodies at 500 nM; format: ADME; conditions: 0.5 µM, in the assay text read “neutral lipid bodies” for “nuclear lipid bodies”; outline: as §3
[9] = tested on: Plasmodium falciparum; assay: Induction of peroxidation of Plasmodium falciparum membrane-incorporated BODIPY at asexual stage at 250 nM after 2.5 hrs by fluorescence microscopic analysis; format: functional, organism-based
Outline: (§4)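 Cultures at each asexual stage were exposed at 37 °C for 2.5 h to 250 nM compound or 0.01% MeOH vehicle, then to 40 nM BODIPY 581/591 C11 for a further 30 min. Trophozoites were saponin-released; ring and segmenter stages were imaged in erythrocytes. Peroxidation was read as a red-to-yellow/green fluorescence shift by microscopy.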

[10] = tested on: Plasmodium falciparum; assay: Induction of peroxidation of Plasmodium falciparum membrane-incorporated BODIPY at trophozoite stage at 250 nM after 2.5 hrs by fluorescence microscopic analysis; format: functional, organism-based; outline: as §4
[11] = tested on: Plasmodium falciparum; assay: Induction of peroxidation of Plasmodium falciparum membrane-incorporated BODIPY at ring stage at 250 nM after 2.5 hrs by fluorescence microscopic analysis; format: functional, organism-based; outline: as §4
[12] = tested on: Plasmodium falciparum; assay: Induction of peroxidation of Plasmodium falciparum membrane-incorporated BODIPY at 250 nM after 2.5 hrs by fluorescence microscopic analysis; format: functional, organism-based; outline: as §4
[13] = tested on: Plasmodium falciparum; assay: Antimalarial activity against Plasmodium falciparum K1 infected in human A-positive type erythrocytes after 72 hrs by SYBR Green I assay; conditions: K1, 72 h
[14] = Binding affinity to Plasmodium falciparum calcium-transporting ATPase

In the case of CN(C)c1cccc2c(S(=O)(=O)OC34CC5CC(C3)C3(OOC6(CCCCC6)O3)C(C5)C4)cccc12 (mixture of isomers), the Drug uptake [1] is reported as “Not Active”, the Drug uptake [2] is reported as “Active” and the Drug uptake [3] is reported as “Active”. The IC50 [4] was 17.9 nM.

In the case of CN(C)c1cccc2c(S(=O)(=O)NCCCNC3CCC4(CC3)OOC3(O4)C4CC5CC(C4)CC3C5)cccc12 (mixture of isomers), the Drug uptake [5] is reported as “Active”, the Drug uptake [6] is reported as “Not Active” and the IC50 [4] is reported as 14.6 nM.

For CN(C)c1cccc2c(S(=O)(=O)OC34CC5CC(C3)C3(OCC6(CCCCC6)O3)C(C5)C4)cccc12 (mixture of isomers), the Drug uptake [7] was “Not Active”, the Drug uptake [8] was “Not Active” and the IC50 [4] was 25000 nM.

For CC(C)(C)OC(=O)NCCCNC1CCC2(CC1)OOC1(O2)C2CC3CC(C2)CC1C3 (mixture of isomers), the Activity [9] was “Active”, the Activity [10] was “Active” and the Activity [11] was “Active”. For the same compound, the IC50 [4] was 12.6 nM and the Activity [12] was “Active”.

In the case of C[C@@H]1CC[C@H]2[C@@H](C)C(=O)O[C@@H]3O[C@@]4(C)CC[C@@H]1[C@]32OO4 [ARTEMISININ], the IC50 [4] is reported as 8 nM.

In the case of CC(C)(N)CNC(=O)C[C@H]1CC[C@]2(CC1)OO[C@]1(O2)C2CC3CC(C2)CC1C3 [OZ277], the IC50 [13] is reported as 2.5 nM and the Ki [14] is reported as 7900 nM.
